Experimental data collected from several papers.
Lines come from different studies, so protocols differ. Converted amounts (≈) assume the structure as drawn.

Structure (SMILES)	organism	test	test system	conditions	endpoint	result
CN(Cc1ccc(C2(C(F)(F)F)CC2)cc1)Cc1cccc2ccccc12	Trichophyton mentagrophytes	microbial growth, disc diffusion	ATCC18748	0.256 µg/mL, 72 h	inhibition zone	≥ 55 mm
COC1=CC2=[N+](C)CCc3c[nH]c(c32)C1=O	Babesia divergens	parasite growth, SYBR Green	–	60 h, blood stage	IC50	1000 nM
C[C@@H]1[C@H](O)[C@@H](C)/C=C/C=C/C=C/C=C/C=C/C=C/C=C/[C@H](O[C@@H]2O[C@H](C)[C@@H](O)[C@H](N)[C@@H]2O)C[C@@H]2O[C@](O)(C[C@@H](O)C[C@@H](O)[C@H](O)CC[C@@H](O)C[C@@H](O)CC(=O)O[C@H]1C)C[C@H](O)[C@H]2C(=O)O	Trichophyton mentagrophytes	microbial growth, broth dilution	ATCC9533	96 h	MIC	8 µg/mL (≈ 8.66 µM)
CN(Cc1ccc(C(C)(C)C)cc1)Cc1cccc2ccccc12	Trichophyton mentagrophytes	microbial growth, disc diffusion	ATCC18748	0.002 µg/mL, 72 h	inhibition zone	27.8 mm
CN(C)c1ccc(-c2c(C(N)=S)c(N)n(N)c(=O)c2C#N)cc1	Enterobacter cloacae	microbial growth, well diffusion	ATCC23355	500 µg/mL	inhibition zone	14 mm
COC(CNC1=CC2=NCCc3c[nH]c(c32)C1=O)c1c[nH]c2ccccc12 (stereo not drawn)	Babesia divergens	parasite growth, SYBR Green	–	60 h, blood stage	IC50	578 nM
Cc1c(C(N)=S)c(N)n(N)c(=O)c1C#N	Enterobacter cloacae	microbial growth, well diffusion	ATCC23355	500 µg/mL	inhibition zone	19 mm
O=C1C(NCCc2c[nH]c3ccccc23)=CC2=NCCc3c[nH]c1c32	Babesia divergens	parasite growth, SYBR Green	–	60 h, blood stage	IC50	970 nM
CN(C)c1ccc(-c2c(C(N)=O)c(N)n(N)c(=O)c2C#N)cc1	Enterobacter cloacae	microbial growth, well diffusion	ATCC23355	500 µg/mL	inhibition zone	17 mm
O=C1C(Br)=C(Br)C(=O)c2ccccc21	Trichophyton mentagrophytes	microbial growth, broth dilution	ATCC9533	96 h	MIC	< 1.56 µg/mL
N#Cc1c(-c2ccc(OCc3ccccc3)cc2)c(C(N)=S)c(N)n(N)c1=O	Enterobacter cloacae	microbial growth, well diffusion	ATCC23355	500 µg/mL	inhibition zone	15 mm
Cn1cc2c3c1C(=O)C(NCCc1ccc(O)cc1)=CC3=NCC2	Babesia divergens	parasite growth, SYBR Green	–	60 h, blood stage	IC50	1000 nM
